The source made the active and inactive calls. The calls are words filed in the database; no cut-off is given here.
Tests used:
Pseudomonas aeruginosa = test: Antimicrobial activity against Pseudomonas aeruginosa at 0.4 umol/mL by broth microdilution method; type: functional, organism-based
Procedure, shortened: (§1)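 Broth dilution in defined medium against clinical isolates of each organism.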

Epidermophyton floccosum = test: Antimicrobial activity against Epidermophyton floccosum at 0.4 umol/mL by broth microdilution method; type: functional, organism-based; procedure, shortened: as §1
Staphylococcus aureus = test: Antimicrobial activity against Staphylococcus aureus at 0.4 umol/mL by broth microdilution method; type: functional, organism-based; procedure, shortened: as §1
[1] = system: Trichophyton mentagrophytes; test: Antimicrobial activity against Trichophyton mentagrophytes at 0.4 umol/mL by broth microdilution method; type: functional, organism-based; procedure, shortened: as §1
Influenza B virus [2] = test: Antiviral activity against Influenza B virus Lee infected in Swiss-Webster mouse assessed as host mean survival days at 12.5 mg/kg, po qd for 9 days; type: functional, B/Lee/1940
Microsporum canis = test: Antimicrobial activity against Microsporum canis at 0.4 umol/mL by broth microdilution method; type: functional, organism-based; procedure, shortened: as §1
Candida albicans = test: Antimicrobial activity against Candida albicans at 0.4 umol/mL by broth microdilution method; type: functional, organism-based; procedure, shortened: as §1
Human alphaherpesvirus 1 = test: Antiviral activity against HSV1 infected in human KB cells assessed as inhibition of virus-induced cytopathic effect after 72 hrs relative to control; type: functional, organism-based
Procedure, shortened: (§2)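 Cell monolayers (18-24 h) infected with 320 CCID50 of virus; compound added within 15 min at half-log dilutions from 1000 to 1 μg/mL. After 72 h at 37 °C, CPE and cytotoxicity scored microscopically (0-4). Virus rating = sum of (control CPE − treated CPE) over drug levels, halved at any level showing toxicity.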

Influenza B virus [3] = test: Antiviral activity against Influenza B virus Lee infected in Swiss-Webster mouse assessed as host mean survival days at 100 mg/kg, po qd for 9 days; type: functional, B/Lee/1940
Human respirovirus 3 = test: Antiviral activity against Parainfluenza virus 3 infected in human KB cells assessed as inhibition of virus-induced cytopathic effect after 72 hrs relative to control; type: functional, organism-based; procedure, shortened: as §2
Ehrlich [4] = test: Inhibition of adenine nucleotide biosynthesis in mouse EAC assessed as [14C]hypoxanthine incorporation at 1 mM after 60 mins by TLC analysis; type: functional; conditions: 1 h
Procedure, shortened: (§3)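 Ehrlich ascites tumor cells (about 6 × 10^6 cells/mL) preincubated 20 min at 37 °C with or without 1 mM compound. [14C]hypoxanthine (55 μCi/μmol) then added to 0.1 mM final for 60 min. Label in adenine or guanine nucleotides of the acid-soluble fraction measured by TLC; inhibition calculated against untreated cells.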

Influenza B virus [5] = test: Antiviral activity against Influenza B virus Lee infected in Swiss-Webster mouse assessed as host mean survival days at 3.1 mg/kg, po qd for 9 days; type: functional, B/Lee/1940
Mus musculus [6] = test: Toxicity in Influenza B virus Lee infected Swiss-Webster mouse assessed as mortality at 12.5 mg/kg, po qd for 9 days; type: organism-based; design: dose 12.5 mg/kg, route oral; conditions: in vivo, 216 h
KB [7] = test: Antiviral activity against Rhinovirus type 13 infected in human KB cells assessed as inhibition of virus-induced cytopathic effect after 72 hrs relative to control; type: functional, cell-based; conditions: Human rhinovirus A13; procedure, shortened: as §2
Ehrlich [8] = test: Inhibition of guanine nucleotide biosynthesis in mouse EAC assessed as [14C]hypoxanthine incorporation at 1 mM after 60 mins by TLC analysis; type: functional; conditions: 1 h; procedure, shortened: as §3
KB [9] = test: Antiviral activity against Adenovirus type 3 infected in human KB cells assessed as inhibition of virus-induced cytopathic effect after 72 hrs relative to control; type: functional, cell-based; conditions: Human adenovirus 3; procedure, shortened: as §2
Mus musculus [10] = test: Toxicity in Influenza B virus Lee infected Swiss-Webster mouse assessed as mortality at 50 mg/kg, po qd for 9 days; type: organism-based; design: dose 50 mg/kg, route oral; conditions: in vivo, 216 h
Influenza B virus [11] = test: Antiviral activity against Influenza B virus Lee infected in Swiss-Webster mouse assessed as host mean survival days at 50 mg/kg, po qd for 9 days; type: functional, B/Lee/1940
Mus musculus [12] = test: Toxicity in Influenza B virus Lee infected Swiss-Webster mouse assessed as mortality at 100 mg/kg, po qd for 9 days; type: organism-based; design: dose 100 mg/kg, route oral; conditions: in vivo, 216 h
Escherichia coli [13] = test: Inhibition of Escherichia coli IMP dehydrogenase assessed as ratio of compound concentration for 50% inhibition of enzyme activity to 1.7 to 3 x 10^-5 M of substrate concentration
Procedure, shortened: (§4)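 Enzymes partially purified from Escherichia coli B. Substrate at 1.7-3.0 × 10^-5 M. Value is the ratio of inhibitor concentration giving 50% inhibition to substrate concentration.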

[14] = biological target: Bifunctional purine biosynthesis protein ATIC (Homo sapiens) (UniProt P31939); test: Inhibition of Escherichia coli IMP cyclohydrolase (unknown origin) assessed as ratio of compound concentration for 50% inhibition of enzyme activity to 1.7 to 3 x 10^-5 M of substrate concentration; procedure, shortened: as §4
Escherichia coli [15] = test: Inhibition of Escherichia coli adenylosuccinate synthetase assessed as ratio of compound concentration for 50% inhibition of enzyme activity to 1.7 to 3 x 10^-5 M of substrate concentration; procedure, shortened: as §4
Vaccinia virus = test: Antiviral activity against Vaccinia virus infected in human KB cells assessed as inhibition of virus-induced cytopathic effect after 72 hrs relative to control; type: functional, organism-based; conditions: Orthopoxvirus vaccinia; procedure, shortened: as §2
Human alphaherpesvirus 2 = test: Antiviral activity against HSV2 infected in human KB cells assessed as inhibition of virus-induced cytopathic effect after 72 hrs relative to control; type: functional, organism-based; procedure, shortened: as §2
Influenza B virus [16] = test: Antiviral activity against Influenza B virus Lee infected in Swiss-Webster mouse assessed as host mean survival days at 10 mg/kg, po qd for 9 days; type: functional, B/Lee/1940
Escherichia coli [17] = test: Antimicrobial activity against Escherichia coli at 0.0025 to 0.125 umol/mL by broth microdilution method; type: functional, organism-based; procedure, shortened: as §1
Influenza B virus [18] = test: Antiviral activity against Influenza B virus Lee infected in Swiss-Webster mouse assessed as host mean survival days at 40 mg/kg, po qd for 9 days; type: functional, B/Lee/1940
Influenza B virus [19] = test: Antiviral activity against Influenza B virus Lee infected in Swiss-Webster mouse assessed as host mean survival days at 2.5 mg/kg, po qd for 9 days; type: functional, B/Lee/1940

Sequence of Bifunctional purine biosynthesis protein ATIC (Homo sapiens) (P31939 whole entry, looked up): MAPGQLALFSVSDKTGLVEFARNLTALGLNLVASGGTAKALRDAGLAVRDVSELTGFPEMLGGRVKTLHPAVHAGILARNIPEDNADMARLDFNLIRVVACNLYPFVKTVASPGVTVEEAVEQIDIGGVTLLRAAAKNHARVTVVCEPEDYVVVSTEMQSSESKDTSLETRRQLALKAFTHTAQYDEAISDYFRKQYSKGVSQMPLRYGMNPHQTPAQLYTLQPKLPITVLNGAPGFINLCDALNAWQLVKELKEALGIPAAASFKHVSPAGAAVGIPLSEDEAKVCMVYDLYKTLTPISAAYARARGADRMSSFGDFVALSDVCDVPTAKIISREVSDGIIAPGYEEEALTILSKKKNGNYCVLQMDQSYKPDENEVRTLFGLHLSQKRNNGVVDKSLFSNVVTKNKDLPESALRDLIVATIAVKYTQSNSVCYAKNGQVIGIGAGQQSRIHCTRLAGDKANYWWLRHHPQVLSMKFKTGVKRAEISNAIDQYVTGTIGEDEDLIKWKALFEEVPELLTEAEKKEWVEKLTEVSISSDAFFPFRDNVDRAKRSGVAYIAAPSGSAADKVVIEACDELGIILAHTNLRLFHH

Row | SMILES | Activity (Pseudomonas aeruginosa) | Activity (Epidermophyton floccosum) | Activity (Staphylococcus aureus) | Activity [1] | Activity (Microsporum canis) | Activity (Candida albicans) | Activity (Human alphaherpesvirus 1) | Activity (Human respirovirus 3) | inhibition at 1000 µM (Ehrlich [4]) | Activity (KB [7]) | inhibition at 1000 µM (Ehrlich [8]) | Activity (KB [9]) | Activity (Vaccinia virus) | Activity (Human alphaherpesvirus 2) | other results
1 | COC(=O)c1ncn(C2CCCCO2)c1CC#N (configuration not stated) | inactive | inactive | inactive | inactive | inactive | inactive | – | – | – | – | – | – | – | – | Time (Influenza B virus [2]): >0.3 days
2 | N#CCc1[nH]cnc1C(N)=O | inactive | inactive | inactive | inactive | inactive | inactive | Active | Active | 8% | Active | 39% | Active | – | – | Time (Influenza B virus [3]): 0.118 days; Time (Influenza B virus [5]): 0.23 days; Activity (Mus musculus [6]): Non-toxic; Time (Influenza B virus [2]): >0.3 days; Activity (Mus musculus [10]): Non-toxic; Time (Influenza B virus [11]): >0.3 days; Activity (Mus musculus [12]): Non-toxic
3 | NC(=O)c1ncn([C@@H]2O[C@H](COP(=O)(O)O)[C@@H](O)[C@H]2O)n1 | – | – | – | – | – | – | – | – | – | – | – | – | – | – | Ratio (Escherichia coli [13]): 0.016; Ratio [14]: 0.46; Ratio (Escherichia coli [15]): 160
4 | N#CCc1c(C(N)=O)ncn1[C@@H]1O[C@H](CO)[C@@H](O)[C@H]1O | inactive | inactive | inactive | inactive | inactive | inactive | Active | inactive | 6% | inactive | 11% | – | inactive | Active | Time (Influenza B virus [3]): >0.3 days; Time (Influenza B virus [2]): >0.3 days; Time (Influenza B virus [11]): 0.118 days
5 | NC(=O)c1ncn([C@@H]2O[C@H](CO)[C@@H](O)[C@H]2O)n1 [RIBAVIRIN] | – | – | – | – | – | – | Active | Active | 14% | Active | 65% | Active | Active | Active | –
6 | Nc1cc2[nH]cnc2c(=O)[nH]1 [DEZAGUANINE] | inactive | inactive | inactive | inactive | inactive | inactive | Active | Active | 20% | Active | 40% | Active | Active | Active | Time (Influenza B virus [16]): >0.3 days; Activity (Escherichia coli [17]): Active; Time (Influenza B virus [18]): 0.23 days
7 | Nc1cc2ncn([C@@H]3O[C@H](CO)[C@@H](O)[C@H]3O)c2c(=O)[nH]1 | – | – | – | – | – | – | – | – | – | – | – | – | – | – | Activity (Escherichia coli [17]): Active
8 | Nc1cc2ncn(C3CCCCO3)c2c(=O)[nH]1 (configuration not stated) | inactive | inactive | inactive | inactive | inactive | inactive | Active | inactive | – | Active | – | – | – | – | –
9 | Nc1cc2c(ncn2[C@@H]2O[C@H](CO)[C@@H](O)[C@H]2O)c(=O)[nH]1 | inactive | inactive | inactive | inactive | inactive | inactive | Active | Active | 24% | Active | 38% | Active | Active | Active | Time (Influenza B virus [19]): 0.118 days; Time (Influenza B virus [16]): >0.3 days; Time (Influenza B virus [18]): >0.3 days
10 | Nc1cc2c(ncn2[C@@H]2O[C@H](COP(=O)(O)O)[C@@H](O)[C@H]2O)c(=O)[nH]1 | inactive | inactive | inactive | inactive | inactive | inactive | Active | Active | 18% | Active | 68% | Active | Active | Active | Ratio (Escherichia coli [13]): 0.068; Ratio (Escherichia coli [15]): 20
11 | C[C@H]1O[C@@H](n2cnc3c(=O)[nH]c(N)cc32)[C@H](O)[C@@H]1O | inactive | inactive | inactive | inactive | inactive | inactive | Active | inactive | – | inactive | – | – | – | – | –
